For experiment [1], the system named is Rattus norvegicus. Description: Antiinflammatory activity in rat assessed as inhibition of formalin-induced paw oedema at 100 mg/kg, ip after 8 hrs. The format is functional. The settings on record: route intraperitoneal. In a few lines:
(§1)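 Albino rats of either sex, six per group, with plain 2% CMC as control. Formalin injected into the paw to induce oedema. Paw volume measured by plethysmograph (mercury displacement) immediately after injection (0 h), then at 0.5, 1, 2, 4, 8, 12 and 24 h. Results given as % inhibition of inflammation. P < 0.05 taken as significant.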

Experiment [2] deals with Mus musculus. Description: Acute toxicity in Albino mouse at 100 mg/kg after 24 hrs. The format is functional, organism-based. Further details: dose 100 mg/kg. In a few lines:
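Albino mice (20–25 g), fasted overnight, dosed across 1000–100 mg/kg body weight and watched for 24 h for signs of acute toxicity, e.g. raised or lowered motor activity, tremors, convulsion, sedation, lacrimation.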

Experiment [3] deals with Rattus norvegicus. Description: Antiinflammatory activity in rat assessed as inhibition of formalin-induced paw oedema at 100 mg/kg, ip. The settings on record: route intraperitoneal. Format: functional. In a few lines:
as §1

Experiment [4] has as its system Rattus norvegicus. As to the kind of experiment: Antiinflammatory activity in rat assessed as inhibition of formalin-induced paw oedema at 100 mg/kg, ip after 0.5 hrs. The format is functional. As to conditions: route intraperitoneal. In a few lines:
as §1

Experiment [5] deals with Rattus norvegicus. Description: Antiinflammatory activity in rat assessed as inhibition of formalin-induced paw oedema at 100 mg/kg, ip after 1 hr. The format is functional. The settings on record: route intraperitoneal. Summed up:
as §1

Experiment [6] deals with Rattus norvegicus. Description: Antiinflammatory activity in rat assessed as inhibition of formalin-induced paw oedema at 100 mg/kg, ip after 2 hrs. Format: functional. The settings on record: route intraperitoneal. Summed up: as §1
The test system of experiment [7] is Rattus norvegicus. Description: Antiinflammatory activity in rat assessed as inhibition of formalin-induced paw oedema at 100 mg/kg, ip after 4 hrs. Format: functional. As to conditions: route intraperitoneal. In a few lines: as §1
Experiment [8] has as its system Rattus norvegicus. As to the kind of experiment: Antiinflammatory activity in rat assessed as inhibition of formalin-induced paw oedema at 100 mg/kg, ip after 12 hrs. Format: functional. The settings on record: route intraperitoneal. Summed up:
as §1

The subject of experiment [9] is Rattus norvegicus. As to the kind of experiment: Antiinflammatory activity in rat assessed as inhibition of formalin-induced paw oedema at 100 mg/kg, ip after 24 hrs. The format is functional. The settings on record: route intraperitoneal. In a few lines: as §1
For experiment [10], the system named is Mus musculus. Description: Analgesic activity in Albino mouse assessed as inhibition of acetic acid-induced writhing responses at 100 mg/kg, po. The arrangement: scale not given: the % may be the effect or the level left. (In general: An intraperitoneal irritant provokes the stretching counted in writhing tests.)

In the case of `Cc1cccc2c(CNc3nc(-c4cc5cc(Br)cc(Br)c5oc4=O)cs3)cc(=O)[nH]c12`, the inhibition in vivo at 100 mg/kg was 33.7% in the experiment with Rattus norvegicus [1]; 2.65% with Rattus norvegicus [3]; 3.65% with Rattus norvegicus [4]; 11.3% in the experiment on Rattus norvegicus [5]; 16.3% in the experiment on Rattus norvegicus [6]; 22.7% in the experiment on Rattus norvegicus [7]. For the same compound, the inhibition in vivo at 100 mg/kg worked out at 16.7% with Rattus norvegicus [8] and 9.78% with Rattus norvegicus [9]. For the same compound, the Activity entry in the experiment on Mus musculus [2] was “Not toxic”; with Mus musculus [10], 62.73%.

Take `CC(=O)Oc1ccccc1C(=O)O` [ASPIRIN]: the inhibition in vivo at 100 mg/kg in the experiment with Rattus norvegicus [1] was 39.7%; in the experiment with Rattus norvegicus [3], 5.97%; in the experiment on Rattus norvegicus [4], 9.76%; in the experiment with Rattus norvegicus [5], 17.1%; with Rattus norvegicus [6], 29.9%; in the experiment on Rattus norvegicus [7], 49.9%. Further, the inhibition in vivo at 100 mg/kg in the experiment on Rattus norvegicus [8] amounted to 22.2%; in the experiment on Rattus norvegicus [9], 17.4%. Also, the Activity with Mus musculus [10] was 81.56%.

For `O=c1cc(CNc2nc(-c3cc4cc(Br)ccc4oc3=O)cs2)c2ccc(Cl)cc2[nH]1`, the inhibition in vivo at 100 mg/kg stood at 24.5% in the experiment on Rattus norvegicus [1]; 2.4% in the experiment on Rattus norvegicus [3]; 5.26% in the experiment on Rattus norvegicus [4]; 5.8% with Rattus norvegicus [5]; 9.09% in the experiment with Rattus norvegicus [6]; 13.3% in the experiment with Rattus norvegicus [7]. The figures for the inhibition in vivo at 100 mg/kg with Rattus norvegicus [8] and with Rattus norvegicus [9] were 23.2% and 18.4%, respectively. For the same compound, the Activity entry was “Not toxic” in the experiment with Mus musculus [2] and 64.94% in the experiment on Mus musculus [10].

As to `Cc1cccc2c(CNc3nc(-c4cc5cc(Br)ccc5oc4=O)cs3)cc(=O)[nH]c12`, the inhibition in vivo at 100 mg/kg with Rattus norvegicus [1] turned out to be 18.5%; with Rattus norvegicus [3] it was 1.6%; in the experiment on Rattus norvegicus [4], 3.12%; in the experiment with Rattus norvegicus [5], 8.76%; in the experiment on Rattus norvegicus [6], 9.19%; with Rattus norvegicus [7], 14.5%. In addition, the inhibition in vivo at 100 mg/kg with Rattus norvegicus [8] stood at 24.1%; with Rattus norvegicus [9], 16.9%. The Activity result in the experiment on Mus musculus [2] was “Not toxic”; in the experiment on Mus musculus [10] it was 35.05%.

As to `O=c1cc(CNc2nc(-c3cc4ccccc4oc3=O)cs2)c2ccc(Cl)cc2[nH]1`, the Activity entry with Mus musculus [2] was “Not toxic”.

For the compound `O=c1cc(CNc2nc(-c3cc4cc(Br)cc(Br)c4oc3=O)cs2)c2cc(Cl)ccc2[nH]1`, the inhibition in vivo at 100 mg/kg was found to be 21.9% in the experiment on Rattus norvegicus [1]; 2.85% in the experiment with Rattus norvegicus [3]; 6.75% in the experiment on Rattus norvegicus [4]; 13.8% in the experiment on Rattus norvegicus [5]; 17.8% in the experiment with Rattus norvegicus [6]; 29.8% in the experiment with Rattus norvegicus [7]. Also, the inhibition in vivo at 100 mg/kg was 14.4% with Rattus norvegicus [8] and 9.35% in the experiment on Rattus norvegicus [9]. Also, the figures for the Activity result in the experiment on Mus musculus [2] and in the experiment with Mus musculus [10] were “Not toxic” and 48.7%, respectively.

Regarding `O=c1cc(CNc2nc(-c3cc4cc(Br)ccc4oc3=O)cs2)c2cc(Cl)ccc2[nH]1`, the inhibition in vivo at 100 mg/kg is 28.6% with Rattus norvegicus [1]; 3.03% in the experiment on Rattus norvegicus [3]; 4.11% in the experiment on Rattus norvegicus [4]; 4.42% with Rattus norvegicus [5]; 5.26% in the experiment with Rattus norvegicus [6]; 19.8% in the experiment on Rattus norvegicus [7]. Also, the inhibition in vivo at 100 mg/kg with Rattus norvegicus [8] was determined as 15.6%; in the experiment on Rattus norvegicus [9] it was 9.08%. Besides, the Activity result in the experiment with Mus musculus [2] was “Not toxic”; in the experiment on Mus musculus [10], 88.89%.

Regarding `O=c1cc(CNc2nc(-c3cc4cc(Br)cc(Br)c4oc3=O)cs2)c2ccc(Cl)cc2[nH]1`, the inhibition in vivo at 100 mg/kg with Rattus norvegicus [1] is 41.5%; in the experiment with Rattus norvegicus [3], 2.89%; in the experiment with Rattus norvegicus [4] it was 3.27%; with Rattus norvegicus [5], 12.6%; in the experiment on Rattus norvegicus [6], 13%; with Rattus norvegicus [7] it was 34.5%. Also, the inhibition in vivo at 100 mg/kg in the experiment on Rattus norvegicus [8] worked out at 18.7%; in the experiment on Rattus norvegicus [9], 10.6%. Besides, the Activity result in the experiment with Mus musculus [2] is “Not toxic”; in the experiment with Mus musculus [10], 78.22%.

Turning to `O=c1cc(CNc2nc(-c3cc4ccccc4oc3=O)cs2)c2cc(Cl)ccc2[nH]1`, the Activity entry in the experiment with Mus musculus [2] is “Not toxic”.

For the compound `Cc1cccc2c(CNc3nc(-c4cc5ccccc5oc4=O)cs3)cc(=O)[nH]c12`, the Activity result with Mus musculus [2] was “Not toxic”.

One may read the inhibition in vivo as the percentage by which the read-out fell short of the control.
